What was measured:
Assay type in all cases: functional
[1] = tested on: Felis catus; assay: Average food consumed at the dose of 0.063 mg/kg (po) using 10 cats per dose level at 60 min (control day/ test day); 18/98
[2] = tested on: Felis catus; assay: Average food consumed at the dose of 0.25 mg/kg (po) using 10 cats per dose level at 180 min (control day/ test day); 25/236
[3] = tested on: Felis catus; assay: Average food consumed at the dose of 0.25 mg/kg (po) using 10 cats per dose level at 180 min (control day/ test day); 30/169
[4] = tested on: Felis catus; assay: Average food consumed at the dose of 0.25 mg/kg (po) using 10 cats per dose level at 180 min (control day/ test day); 41/138
[5] = tested on: Felis catus; assay: Average food consumed at the dose of 0.063 mg/kg (po) using 10 cats per dose level at 30 min (control day/ test day); 17/57
[6] = tested on: Felis catus; assay: Average food consumed at the dose of 0.50 mg/kg (po) using 10 cats per dose level at 30 min (control day/ test day); 13/68; conditions: dose 0.5 mg/kg
Method in brief: (§1)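 Cats given test compound suspended in 1% methylcellulose, or 1% methylcellulose placebo, by gavage 30 min before a preweighed test meal. Food was offered in surplus for 3 h, and intake was found by reweighing at 30, 60 and 180 min. Ten cats per dose, each dosed no more than once weekly. Test-day intake was compared with the preceding control day by two-tailed paired t test (p < 0.05); values are mean ± SD.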

[7] = tested on: Felis catus; assay: Average food consumed at the dose of 0.50 mg/kg (po) using 10 cats per dose level at 30 min (control day/ test day); 30/147; conditions: dose 0.5 mg/kg; method in brief: as §1
[8] = tested on: Felis catus; assay: Average food consumed at the dose of 0.50 mg/kg (po) using 10 cats per dose level at 30 min (control day/ test day); 35/108; conditions: dose 0.5 mg/kg; method in brief: as §1
[9] = tested on: Felis catus; assay: Average food consumed at the dose of 0.50 mg/kg (po) using 10 cats per dose level at 60 min (control day/ test day); 19/96; conditions: dose 0.5 mg/kg; method in brief: as §1
[10] = tested on: Felis catus; assay: Average food consumed at the dose of 0.50 mg/kg (po) using 10 cats per dose level at 60 min (control day/ test day); 33/124; conditions: dose 0.5 mg/kg; method in brief: as §1
[11] = tested on: Felis catus; assay: Average food consumed at the dose of 0.50 mg/kg (po) using 10 cats per dose level at 60 min (control day/ test day); 34/203; conditions: dose 0.5 mg/kg; method in brief: as §1
[12] = tested on: Felis catus; assay: Average food consumed at the dose of 0.031 mg/kg (po) using 10 cats per dose level at 180 min (control day/ test day); 27/159
[13] = tested on: Felis catus; assay: Average food consumed at the dose of 0.031 mg/kg (po) using 10 cats per dose level at 30 min (control day/ test day); 20/55
[14] = tested on: Felis catus; assay: Average food consumed at the dose of 0.031 mg/kg (po) using 10 cats per dose level at 60 min (control day/ test day); 17/79
[15] = tested on: Felis catus; assay: Average food consumed at the dose of 0.063 mg/kg (po) using 10 cats per dose level at 180 min (control day/ test day); 17/166
[16] = tested on: Felis catus; assay: Average food consumed at the dose of 0.50 mg/kg (po) using 10 cats per dose level at 180 min (control day/ test day); 34/273; conditions: dose 0.5 mg/kg; method in brief: as §1
[17] = tested on: Felis catus; assay: Average food consumed at the dose of 0.50 mg/kg (po) using 10 cats per dose level at 180 min (control day/ test day); 36/188; conditions: dose 0.5 mg/kg; method in brief: as §1
[18] = tested on: Felis catus; assay: Average food consumed at the dose of 0.25 mg/kg (po) using 10 cats per dose level at 30 min (control day/ test day); 24/129
[19] = tested on: Felis catus; assay: Average food consumed at the dose of 0.25 mg/kg (po) using 10 cats per dose level at 30 min (control day/ test day); 32/66; method in brief: as §1
[20] = tested on: Felis catus; assay: Average food consumed at the dose of 0.50 mg/kg (po) using 10 cats per dose level at 180 min (control day/ test day); 16/141; conditions: dose 0.5 mg/kg; method in brief: as §1
[21] = tested on: Felis catus; assay: Average food consumed at the dose of 0.25 mg/kg (po) using 10 cats per dose level at 60 min (control day/ test day); 25/109; method in brief: as §1
[22] = tested on: Felis catus; assay: Average food consumed at the dose of 0.25 mg/kg (po) using 10 cats per dose level at 60 min (control day/ test day); 31/179; method in brief: as §1
[23] = tested on: Felis catus; assay: Average food consumed at the dose of 0.25 mg/kg (po) using 10 cats per dose level at 60 min (control day/ test day); 31/66; method in brief: as §1
[24] = tested on: Felis catus; assay: Average food consumed at the dose of 0.25 mg/kg (po) using 10 cats per dose level at 30 min (control day/ test day); 17/76

In the case of `CN1CCC(=C2c3ccccc3C=Cc3ccc(C(=O)O)cc32)CC1`, the Average consumed [1] is reported as 94 g, the Average consumed [2] is reported as 191 g and the Average consumed [3] is reported as 133 g. The Average consumed [4] was 137 g, the Average consumed [5] was 68 g and the Average consumed [6] was 71 g. For the same compound, the Average consumed [7] was 116 g, the Average consumed [8] was 72 g and the Average consumed [9] was 94 g. For the same compound, the Average consumed [10] was 102 g, the Average consumed [11] was 160 g and the Average consumed [12] was 157 g. For the same compound, the Average consumed [13] was 68 g, the Average consumed [14] was 95 g and the Average consumed [15] was 159 g. It also gave an Average consumed [16] of 219 g, an Average consumed [17] of 149 g and an Average consumed [18] of 108 g. The Average consumed [19] was 68 g, the Average consumed [20] was 125 g and the Average consumed [21] was 90 g. For the same compound, the Average consumed [22] was 147 g, the Average consumed [23] was 86 g and the Average consumed [24] was 62 g.

Source: ChEMBL document CHEMBL1122018, “Synthesis and orexigenic activity of some 1-methyl-4-piperidylidene-Substituted pyrrolo[2,1-g][3] benzazepine and dibenzocycloheptene derivatives” (1982)
